Experimental data from publication PMC7495461 (ACS Omega, 2020).

Legend:
HepG2 cells [1] = assay: MTT cell viability assay; format: cell-based; details: Homo sapiens, HepG2, 48 h, read-out: HepG2 IC50
Outline: (§1)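 MCF-7 or HepG2 cells were seeded at 8000–9000 cells/well. After 10 h they were exposed to test compound (0.1–80 μM) for 48 h at 37 °C in a humidified CO2 incubator. Medium was replaced with MTT (from a 5 mg/mL PBS pH 7.4 stock) in DMEM for 4–5 h. Formazan was dissolved in DMSO and absorbance read at 570/590 nm. Percent viability was used to derive IC50, with mean ± SD of n = 3 and paclitaxel as positive control.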

MCF-7 cells [2] = assay: MTT cell viability assay; format: cell-based; details: Homo sapiens, MCF7, 48 h, read-out: MCF-7 IC50
Outline: as §1

MARK4 = target: T1, MARK4 (Homo sapiens, UniProt Q96L34); assay: MARK4 enzyme inhibition assay; format: biochemical
T1 sequence (Q96L34 1-752): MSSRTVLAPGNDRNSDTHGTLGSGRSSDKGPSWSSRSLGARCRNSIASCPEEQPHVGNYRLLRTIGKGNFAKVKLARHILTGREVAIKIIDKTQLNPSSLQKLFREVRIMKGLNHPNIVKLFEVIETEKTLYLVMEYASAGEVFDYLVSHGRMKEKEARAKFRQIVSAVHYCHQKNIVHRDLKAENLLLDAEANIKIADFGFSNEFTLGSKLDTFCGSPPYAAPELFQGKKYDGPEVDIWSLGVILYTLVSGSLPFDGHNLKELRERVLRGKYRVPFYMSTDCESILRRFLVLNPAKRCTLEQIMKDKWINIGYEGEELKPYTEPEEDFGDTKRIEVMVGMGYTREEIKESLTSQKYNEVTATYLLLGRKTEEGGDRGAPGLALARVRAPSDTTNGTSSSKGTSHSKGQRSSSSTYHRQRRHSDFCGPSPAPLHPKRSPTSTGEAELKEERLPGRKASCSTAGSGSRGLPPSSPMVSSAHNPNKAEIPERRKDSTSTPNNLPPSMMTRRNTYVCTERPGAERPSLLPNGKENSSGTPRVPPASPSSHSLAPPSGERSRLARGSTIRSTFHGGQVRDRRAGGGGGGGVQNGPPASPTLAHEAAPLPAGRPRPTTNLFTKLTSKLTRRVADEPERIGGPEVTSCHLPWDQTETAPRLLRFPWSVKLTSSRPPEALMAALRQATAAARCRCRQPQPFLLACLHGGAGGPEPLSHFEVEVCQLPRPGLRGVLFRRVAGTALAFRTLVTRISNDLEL

HepG2 cells [3] = assay: Apoptosis assay; format: cell-based, human; details: IC50 dose, 10 h, Annexin-V/PI
Outline: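 HepG2 cells were seeded at 2.5 × 10^5 cells/well in six-well plates and grown to 80% confluency. They were treated for 10 h at 37 °C, with media-only controls. Cells were trypsinized, washed three times with PBS and stained with FITC-Annexin-V and PI in Annexin binding buffer. About 10,000 events per sample were acquired by flow cytometry. Measurements were duplicate ± SD, with unpaired t-test against vehicle control.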

HEK293 cells = assay: MTT cell viability assay, noncancerous cells; format: cell-based, human; details: up to 100 μM, 48 h
Outline: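 HEK293 cells were exposed to increasing test compound concentrations for 48 h. Viability was expressed as viable cells as a percentage of untreated control. Data are mean ± SD, n = 3.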

HepG2 cells [4] = assay: Estimation of ROS production; format: cell-based, human; details: HepG2, IC50 dose, 5–6 h, vs vehicle control
Outline: (§2)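 MCF-7 or HepG2 cells were plated at 2.5 × 10^5 cells/well, treated next day for 5–6 h, with H2O2 as positive control. They were loaded with 10 μM DCFDA for 30 min at 37 °C in the dark, then trypsinized and pelleted. DCF fluorescence was read by spectrofluorimeter (ex 485, em 500–550 nm). Measurements were triplicate, with unpaired t-test against vehicle control.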

MCF-7 cells [5] = assay: Estimation of ROS production; format: cell-based, human; details: MCF-7, IC50 dose, 5–6 h, vs vehicle control
Outline: as §2

SMILES	IC50 (HepG2 cells [1]) [µM]	IC50 (MCF-7 cells [2]) [µM]	IC50 (MARK4) [µM]	MARK4 inhibition at a single dose (MARK4; single dose of 20 μM, initial screening)	apoptosis induced, % of HepG2 cells (HepG2 cells [3]) [%]	viability of noncancerous cells (HEK293) (HEK293 cells)	DCF fluorescence (level of ROS production) (HepG2 cells [4])	DCF fluorescence (level of ROS production) (MCF-7 cells [5])
Cc1ccc(C(=NO)n2c([N+](=O)[O-])cnc2C)cc1 [Compound 4c, N-[(2-Methyl-5-nitro-1H-imidazol-1-yl)(4-methylphenyl)methylidene]hydroxylamine]	33.2	32.5	> 20					
CCc1ccc(C(=NO)n2c([N+](=O)[O-])cnc2C)cc1 [Compound 4e, N-[(4-Ethylphenyl)(2-methyl-5-nitro-1H-imidazol-1-yl)methylidene]hydroxylamine]	21.5	23.3	18.5					
COc1ccc(C(=NO)n2c([N+](=O)[O-])cnc2C)cc1 [Compound 4b, N-[(4-Methoxyphenyl)(2-methyl-5-nitro-1H-imidazol-1-yl)methylidene]hydroxylamine]	32.7	34.4	> 20					
CCOc1ccc(C(=NO)n2c([N+](=O)[O-])cnc2C)cc1 [Compound 4d, N-[(4-Ethoxyphenyl)(2-methyl-5-nitro-1H-imidazol-1-yl)methylidene]hydroxylamine]	35.4	33.3	> 20					
Cc1ncc([N+](=O)[O-])n1C(=NO)c1ccccc1 [Compound 4a, N-[(2-Methyl-5-nitro-1H-imidazol-1-yl)(phenyl)methylidene]hydroxylamine]	38.5	37.3	> 20					

More lines, main results first:

IC50 (HepG2 cells [1]) [µM]	IC50 (MCF-7 cells [2]) [µM]	IC50 (MARK4) [µM]	MARK4 inhibition at a single dose (MARK4; single dose of 20 μM, initial screening)	SMILES	apoptosis induced, % of HepG2 cells (HepG2 cells [3]) [%]	viability of noncancerous cells (HEK293) (HEK293 cells)	DCF fluorescence (level of ROS production) (HepG2 cells [4])	DCF fluorescence (level of ROS production) (MCF-7 cells [5])
5.99	3.74	1.47	significant inhibition	Cc1ncc([N+](=O)[O-])n1C(=NO)c1ccccc1C(F)(F)F [Compound 4h, N-{(2-Methyl-5-nitro-1H-imidazol-1-yl)[2-(trifluoromethyl)phenyl]methylidene}hydroxyl Amine]	20.8	did not affect the viability	decreases	decreases
24.8	28.8	> 20		Cc1ncc([N+](=O)[O-])n1C(=NO)c1ccc(Cl)cc1 [Compound 4f, N-[(4-Chlorophenyl)(2-methyl-5-nitro-1H-imidazol-1-yl)methylidene]hydroxylamine]				
25.3	22.5	16.2		Cc1ncc([N+](=O)[O-])n1C(=NO)c1ccc([N+](=O)[O-])cc1 [Compound 4g, N-[(2-Methyl-5-nitro-1H-imidazol-1-yl)(4-nitrophenyl)methylidene]hydroxylamine]				
